Measured values reported in ChEMBL document CHEMBL3627606, “Development of Novel, CNS Penetrant Positive Allosteric Modulators for the Metabotropic Glutamate Receptor Subtype 1 (mGlu1), Based on an N-(3-Chloro-4-(1,3-dioxoisoindolin-2-yl)phenyl)-3-methylfuran-2-carboxamide Scaffold, That Potentiate Wild Type and Mutant mGlu1 Receptors Found in …” (J Med Chem, 2015).

Assays:
Plasma [1] = assay: Metabolic stability in rat plasma; assay type: ADME, cell-free
[2] = Drug concentration in Sprague-Dawley rat brain at 0.2 mg/kg, iv after 0.25 hrs by LC-MS/MS analysis; conditions: read-out: Drug uptake
[3] = biological target: T1, Metabotropic glutamate receptor 1 (Homo sapiens, UniProt Q13255); assay: Positive allosteric modulation of human mGlu1 receptor in HEK293 cells assessed as potentiation of glutamate-induced calcium mobiliztion by Fluo-4AM dye based fluorescence analysis; assay type: functional, cell-based; conditions: read-out: EC50
Target sequence in this assay (Q13255 whole entry): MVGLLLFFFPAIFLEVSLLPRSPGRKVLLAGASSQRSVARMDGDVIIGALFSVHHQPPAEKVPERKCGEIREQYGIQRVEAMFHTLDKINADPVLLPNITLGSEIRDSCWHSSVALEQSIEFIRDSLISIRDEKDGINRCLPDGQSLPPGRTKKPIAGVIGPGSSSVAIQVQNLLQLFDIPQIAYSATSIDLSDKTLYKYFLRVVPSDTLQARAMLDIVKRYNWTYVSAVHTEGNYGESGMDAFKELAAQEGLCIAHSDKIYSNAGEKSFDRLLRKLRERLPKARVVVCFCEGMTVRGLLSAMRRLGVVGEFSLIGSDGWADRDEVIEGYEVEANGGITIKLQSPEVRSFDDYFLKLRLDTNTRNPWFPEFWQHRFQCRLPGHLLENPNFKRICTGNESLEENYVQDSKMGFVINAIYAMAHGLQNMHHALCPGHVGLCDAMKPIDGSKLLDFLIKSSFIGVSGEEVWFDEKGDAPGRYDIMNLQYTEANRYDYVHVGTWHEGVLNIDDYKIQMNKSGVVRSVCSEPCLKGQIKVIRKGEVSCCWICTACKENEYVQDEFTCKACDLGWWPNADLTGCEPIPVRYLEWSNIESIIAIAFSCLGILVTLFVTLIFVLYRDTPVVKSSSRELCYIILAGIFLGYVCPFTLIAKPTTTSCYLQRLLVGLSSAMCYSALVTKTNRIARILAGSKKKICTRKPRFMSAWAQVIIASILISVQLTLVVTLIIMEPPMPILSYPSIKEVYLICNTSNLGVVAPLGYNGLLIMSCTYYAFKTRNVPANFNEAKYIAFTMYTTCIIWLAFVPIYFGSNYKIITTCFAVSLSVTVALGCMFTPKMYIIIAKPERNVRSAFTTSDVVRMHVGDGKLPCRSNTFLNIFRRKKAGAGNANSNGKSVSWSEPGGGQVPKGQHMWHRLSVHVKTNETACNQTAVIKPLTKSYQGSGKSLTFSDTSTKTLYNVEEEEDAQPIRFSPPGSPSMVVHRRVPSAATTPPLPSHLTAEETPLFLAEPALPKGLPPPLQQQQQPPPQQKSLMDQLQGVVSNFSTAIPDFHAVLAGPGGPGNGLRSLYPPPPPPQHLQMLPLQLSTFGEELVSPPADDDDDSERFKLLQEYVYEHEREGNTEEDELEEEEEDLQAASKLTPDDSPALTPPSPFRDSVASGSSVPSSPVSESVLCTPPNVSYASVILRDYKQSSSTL

[4] = Plasma concentration in Sprague-Dawley rat at 0.2 mg/kg, iv after 0.25 hrs by LC-MS/MS analysis
Cytochrome P450 2C9 = Cytochrome P450 2C9 (Homo sapiens, UniProt P11712); assay: Inhibition of CYP2C9 in human liver microsomes by LC-MS/MS analysis; assay type: ADME
Sequence of Cytochrome P450 2C9 (P11712 whole entry): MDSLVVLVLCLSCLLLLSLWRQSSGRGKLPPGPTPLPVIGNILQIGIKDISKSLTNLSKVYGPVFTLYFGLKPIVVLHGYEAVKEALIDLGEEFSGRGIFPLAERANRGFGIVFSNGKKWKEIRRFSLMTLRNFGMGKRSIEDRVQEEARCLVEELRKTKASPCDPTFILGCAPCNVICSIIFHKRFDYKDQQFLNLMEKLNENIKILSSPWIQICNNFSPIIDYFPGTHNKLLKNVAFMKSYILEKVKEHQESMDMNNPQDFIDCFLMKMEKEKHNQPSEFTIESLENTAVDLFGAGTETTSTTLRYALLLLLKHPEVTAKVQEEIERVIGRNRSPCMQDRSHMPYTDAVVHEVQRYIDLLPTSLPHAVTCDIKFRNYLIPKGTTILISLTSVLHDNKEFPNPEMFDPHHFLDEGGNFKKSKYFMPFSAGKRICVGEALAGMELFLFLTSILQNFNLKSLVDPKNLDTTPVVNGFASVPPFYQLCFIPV

Plasma [5] = assay: Metabolic stability in human plasma; assay type: ADME, cell-free
Summary of the method: (§1)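 Compound incubated at 10 μM in rat or human plasma at 37 °C. Samples taken at 0 and 4 h were analysed by mass spectrometry for parent and metabolites.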

Cytochrome P450 2D6 = Cytochrome P450 2D6 (Homo sapiens, UniProt P10635); assay: Inhibition of CYP2D6 in human liver microsomes by LC-MS/MS analysis; assay type: ADME
Sequence of Cytochrome P450 2D6 (P10635 whole entry): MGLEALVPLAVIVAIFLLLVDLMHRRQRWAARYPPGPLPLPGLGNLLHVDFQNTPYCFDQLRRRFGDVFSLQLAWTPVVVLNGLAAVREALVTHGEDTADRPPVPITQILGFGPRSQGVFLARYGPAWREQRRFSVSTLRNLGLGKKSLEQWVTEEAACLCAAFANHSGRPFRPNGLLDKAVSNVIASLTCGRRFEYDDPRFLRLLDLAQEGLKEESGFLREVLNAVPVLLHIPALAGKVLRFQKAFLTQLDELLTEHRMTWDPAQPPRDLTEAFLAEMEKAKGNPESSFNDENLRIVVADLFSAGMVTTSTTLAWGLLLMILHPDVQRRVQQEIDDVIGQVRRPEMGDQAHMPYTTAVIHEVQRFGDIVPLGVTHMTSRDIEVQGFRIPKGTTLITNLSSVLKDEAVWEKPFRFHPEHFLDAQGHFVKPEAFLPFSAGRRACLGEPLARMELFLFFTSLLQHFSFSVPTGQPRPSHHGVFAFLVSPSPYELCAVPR

Cytochrome P450 3A4 = Cytochrome P450 3A4 (Homo sapiens, UniProt P08684); assay: Inhibition of CYP3A4 in human liver microsomes by LC-MS/MS analysis; assay type: ADME
Sequence of Cytochrome P450 3A4 (P08684 whole entry): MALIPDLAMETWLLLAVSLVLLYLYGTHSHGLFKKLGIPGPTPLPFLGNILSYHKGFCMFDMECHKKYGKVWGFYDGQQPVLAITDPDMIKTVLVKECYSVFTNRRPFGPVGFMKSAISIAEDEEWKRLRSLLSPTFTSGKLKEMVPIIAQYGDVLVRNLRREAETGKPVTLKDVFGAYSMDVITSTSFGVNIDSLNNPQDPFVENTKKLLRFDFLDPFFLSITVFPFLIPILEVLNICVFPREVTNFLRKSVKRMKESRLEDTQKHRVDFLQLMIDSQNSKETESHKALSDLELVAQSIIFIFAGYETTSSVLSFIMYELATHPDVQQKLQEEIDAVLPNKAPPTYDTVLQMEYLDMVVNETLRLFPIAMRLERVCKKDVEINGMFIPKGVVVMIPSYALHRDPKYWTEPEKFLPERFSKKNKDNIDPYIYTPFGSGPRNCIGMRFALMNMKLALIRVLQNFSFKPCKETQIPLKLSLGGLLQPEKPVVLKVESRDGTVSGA

Cytochrome P450 1A2 = biological target: T2, Cytochrome P450 1A2 (Homo sapiens, UniProt P05177); assay: Inhibition of CYP1A2 in human liver microsomes by LC-MS/MS analysis; assay type: ADME
T2 sequence (P05177 whole entry): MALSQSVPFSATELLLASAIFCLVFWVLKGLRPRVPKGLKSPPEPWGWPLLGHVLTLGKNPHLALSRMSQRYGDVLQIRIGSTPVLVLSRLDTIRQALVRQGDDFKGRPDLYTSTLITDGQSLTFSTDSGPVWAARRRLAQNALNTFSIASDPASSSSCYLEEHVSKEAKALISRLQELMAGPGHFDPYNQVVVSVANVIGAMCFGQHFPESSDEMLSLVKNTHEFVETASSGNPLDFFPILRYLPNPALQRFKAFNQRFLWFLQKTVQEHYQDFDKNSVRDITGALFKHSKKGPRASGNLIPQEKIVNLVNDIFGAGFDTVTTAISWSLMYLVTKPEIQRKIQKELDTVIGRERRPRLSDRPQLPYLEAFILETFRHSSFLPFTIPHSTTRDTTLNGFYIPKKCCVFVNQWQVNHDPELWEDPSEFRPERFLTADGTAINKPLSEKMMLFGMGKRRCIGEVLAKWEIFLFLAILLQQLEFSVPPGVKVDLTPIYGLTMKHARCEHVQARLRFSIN

[6] = biological target: Metabotropic glutamate receptor 1 (Rattus norvegicus, UniProt P23385); assay: Positive allosteric modulation of rat mGlu1 receptor assessed as potentiation of glutamate-induced calcium mobiliztion by cell based assay; assay type: functional
Summary of the method: (§2)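 Rat mGlu1 WT calcium mobilization concentration-response curves. EC50 and % Glu Max were derived from the curves.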

Plasma [7] = assay: Drug level in human plasma treated with N-(3-chloro-4-(5-chloro-1,3-dioxoisoindolin-2-yl)phenyl)-3-methylfuran-2-carboxamide at 10 uM after 4 hrs by mass spectrometry; assay type: ADME, cell-free; summary of the method: as §1
Plasma [8] = assay: Drug level in rat plasma treated with N-(3-chloro-4-(5-chloro-1,3-dioxoisoindolin-2-yl)phenyl)-3-methylfuran-2-carboxamide at 10 uM after 4 hrs by mass spectrometry; assay type: ADME, cell-free; summary of the method: as §1
[9] = biological target: T1, Metabotropic glutamate receptor 1; assay: Negative allosteric modulation of human mGlu1 receptor in HEK293 cells assessed as potentiation of glutamate-induced calcium mobiliztion by Fluo-4AM dye based fluorescence analysis; assay type: functional, cell-based
Target sequence in this assay (Q13255 whole entry): as the sequence (Q13255 whole entry) above

Plasma [10] = assay: Fraction unbound in human plasma; assay type: ADME, cell-free
[11] = Half life in Sprague-Dawley rat at 0.2 mg/kg, iv by LC-MS/MS analysis; conditions: in vivo
Mus musculus = assay: Toxicity in C57BL/6 mouse assessed as seizure activity at 100 mg/kg, ip administered as single dose measured for 3 hrs; assay type: organism-based; conditions: in vivo
Summary of the method: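 Male C57Bl/6 mice (25−30 g) dosed ip in 10% Tween 80 at 10 mL/kg: the mGlu5 ago-PAM at 1 or 3 mg/kg, the mGlu1 PAMs at 100 mg/kg. Behaviour was monitored continuously for 3 h and scored on a modified Racine scale (0−5).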

[12] = Plasma clearance in Sprague-Dawley rat at 0.2 mg/kg, iv by LC-MS/MS analysis
Plasma [13] = assay: Fraction unbound in rat plasma; assay type: ADME, cell-free
[14] = Ratio of drug level in brain to plasma of Sprague-Dawley rat at 0.2 mg/kg, iv after 0.25 hrs by LC-MS/MS analysis; conditions: read-out: BPR
[15] = Mean residence time in Sprague-Dawley rat at 0.2 mg/kg, iv by LC-MS/MS analysis; conditions: in vivo
Rattus norvegicus = assay: Volume of distribution at steady state in Sprague-Dawley rat at 0.2 mg/kg, iv by LC-MS/MS analysis; conditions: in vivo
[16] = biological target: Metabotropic glutamate receptor 3 (Homo sapiens) (UniProt Q14832); assay: Positive allosteric modulation of mGlu3 receptor (unknown origin) assessed as potentiation of glutamate-induced response by cell-based assay
Summary of the method: (§3)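 Selectivity counterscreen at the other mGlu subtypes using the standard fold-shift paradigm. Compound was tested at 10 μM against the glutamate concentration-response curve, and the shift of that curve was read.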

[17] = biological target: T1, Metabotropic glutamate receptor 1; assay: Agonist activity at human mGlu1 receptor in HEK293 cells assessed as calcium mobilization at 10 uM by Fluo-4AM dye based fluorescence analysis; assay type: functional, cell-based
Target sequence in this assay (Q13255 19-1194 limits assumed): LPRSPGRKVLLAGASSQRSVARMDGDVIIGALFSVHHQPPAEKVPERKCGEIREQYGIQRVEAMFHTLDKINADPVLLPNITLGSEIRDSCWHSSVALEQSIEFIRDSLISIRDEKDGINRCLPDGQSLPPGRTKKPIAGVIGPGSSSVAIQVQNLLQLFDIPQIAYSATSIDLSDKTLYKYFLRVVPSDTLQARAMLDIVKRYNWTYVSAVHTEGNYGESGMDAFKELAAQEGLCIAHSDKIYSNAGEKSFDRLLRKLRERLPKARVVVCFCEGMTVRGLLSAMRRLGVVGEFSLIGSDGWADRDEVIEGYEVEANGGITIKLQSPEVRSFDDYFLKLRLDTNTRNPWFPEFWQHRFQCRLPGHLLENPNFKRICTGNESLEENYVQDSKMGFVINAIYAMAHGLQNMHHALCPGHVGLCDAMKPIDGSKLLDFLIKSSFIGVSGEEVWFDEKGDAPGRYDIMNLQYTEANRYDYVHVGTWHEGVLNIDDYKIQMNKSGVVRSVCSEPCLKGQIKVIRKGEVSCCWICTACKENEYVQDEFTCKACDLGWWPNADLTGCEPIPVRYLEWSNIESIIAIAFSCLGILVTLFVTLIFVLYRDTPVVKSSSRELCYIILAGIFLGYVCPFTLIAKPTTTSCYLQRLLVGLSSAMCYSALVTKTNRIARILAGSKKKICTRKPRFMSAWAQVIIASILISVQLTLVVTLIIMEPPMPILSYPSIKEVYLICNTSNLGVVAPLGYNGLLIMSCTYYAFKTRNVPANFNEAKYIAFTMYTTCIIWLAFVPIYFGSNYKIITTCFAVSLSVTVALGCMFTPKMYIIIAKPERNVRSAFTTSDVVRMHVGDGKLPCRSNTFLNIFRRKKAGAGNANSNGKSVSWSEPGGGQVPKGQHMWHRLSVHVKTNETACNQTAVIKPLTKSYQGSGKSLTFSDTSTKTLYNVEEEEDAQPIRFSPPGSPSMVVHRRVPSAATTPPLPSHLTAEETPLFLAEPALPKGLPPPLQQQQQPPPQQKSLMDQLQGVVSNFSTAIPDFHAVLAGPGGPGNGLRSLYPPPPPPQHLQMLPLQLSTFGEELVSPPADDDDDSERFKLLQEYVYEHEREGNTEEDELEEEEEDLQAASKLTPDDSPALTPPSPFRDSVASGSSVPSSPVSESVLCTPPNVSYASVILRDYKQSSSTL

Plasma [18] = assay: Drug metabolism in rat plasma assessed as 4-chloro-2-(2-chloro-4-(3-methylfuran-2-carboxamido)phenylcarbamoyl)benzoic acid level at 10 uM after 4 hrs by mass spectrometry; assay type: ADME, cell-free
[19] = biological target: Metabotropic glutamate receptor 5 (Homo sapiens) (UniProt P41594); assay: Positive allosteric modulation of mGlu5 receptor (unknown origin) assessed as potentiation of glutamate-induced response by cell-based assay; summary of the method: as §3
[20] = biological target: T1, Metabotropic glutamate receptor 1; assay: Positive allosteric modulation of human mGlu1 receptor in HEK293 cells assessed as potentiation of glutamate-induced calcium mobiliztion by Fluo-4AM dye based fluorescence analysis relative to glutamate; assay type: functional, cell-based
Target sequence in this assay (Q13255 19-1194 limits assumed): as above

[21] = biological target: T3, Metabotropic glutamate receptor 4 (Homo sapiens, UniProt Q14833); assay: Positive allosteric modulation of human mGlu4 receptor assessed as potentiation of glutamate-induced calcium mobiliztion by cell based assay; assay type: functional
T3 sequence (Q14833 whole entry): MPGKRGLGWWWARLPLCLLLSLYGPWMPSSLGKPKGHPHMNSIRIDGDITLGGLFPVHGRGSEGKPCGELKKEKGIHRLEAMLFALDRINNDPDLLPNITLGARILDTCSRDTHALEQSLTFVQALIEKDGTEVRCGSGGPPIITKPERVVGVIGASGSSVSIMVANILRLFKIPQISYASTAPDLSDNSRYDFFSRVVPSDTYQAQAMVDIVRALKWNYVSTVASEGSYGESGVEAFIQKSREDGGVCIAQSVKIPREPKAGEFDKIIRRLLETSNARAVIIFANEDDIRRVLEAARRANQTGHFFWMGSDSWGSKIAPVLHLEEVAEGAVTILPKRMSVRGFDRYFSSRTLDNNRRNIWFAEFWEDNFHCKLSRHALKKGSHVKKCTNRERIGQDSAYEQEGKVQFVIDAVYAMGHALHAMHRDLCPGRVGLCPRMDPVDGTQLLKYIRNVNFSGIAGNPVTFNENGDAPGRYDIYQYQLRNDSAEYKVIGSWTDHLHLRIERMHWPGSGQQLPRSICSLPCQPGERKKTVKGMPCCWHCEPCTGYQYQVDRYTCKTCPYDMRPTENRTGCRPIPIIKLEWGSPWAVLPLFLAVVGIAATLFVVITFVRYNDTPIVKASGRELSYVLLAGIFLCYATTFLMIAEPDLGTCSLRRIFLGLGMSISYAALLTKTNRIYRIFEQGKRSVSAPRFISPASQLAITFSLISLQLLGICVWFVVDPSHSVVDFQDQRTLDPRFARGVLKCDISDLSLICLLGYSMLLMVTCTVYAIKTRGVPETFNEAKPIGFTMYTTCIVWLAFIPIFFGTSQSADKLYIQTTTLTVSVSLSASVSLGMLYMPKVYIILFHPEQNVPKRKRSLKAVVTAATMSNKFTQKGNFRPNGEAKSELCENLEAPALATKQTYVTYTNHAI

[22] = biological target: T3, Metabotropic glutamate receptor 4; assay: Positive allosteric modulation of human mGlu4 receptor assessed as potentiation of glutamate-induced calcium mobiliztion by cell based assay relative to PHCCC
Plasma [23] = assay: Drug metabolism in rat plasma assessed as N-(4-amino-3-chlorophenyl)-3-methylfuran-2-carboxamide level at 10 uM after 4 hrs by mass spectrometry; assay type: ADME, cell-free
Plasma [24] = assay: Drug metabolism in rat plasma assessed as 5-chloro-2-(2-chloro-4-(3-methylfuran-2-carboxamido)phenylcarbamoyl)benzoic acid level at 10 uM after 4 hrs by mass spectrometry; assay type: ADME, cell-free
Plasma [25] = assay: Drug metabolism in human plasma assessed as 5-chloro-2-(2-chloro-4-(3-methylfuran-2-carboxamido)phenylcarbamoyl)benzoic acid level at 10 uM after 4 hrs by mass spectrometry; assay type: ADME, cell-free
[26] = Intrinsic clearance in human liver microsomes at 1 uM by LC-MS/MS analysis; assay type: ADME; conditions: read-out: CLH
Plasma [27] = assay: Drug metabolism in human plasma assessed as N-(4-amino-3-chlorophenyl)-3-methylfuran-2-carboxamide level at 10 uM after 4 hrs by mass spectrometry; assay type: ADME, cell-free
Brain = assay: Drug concentration in C57BL/6 mouse brain at 100 mg/kg, ip administered as single dose; assay type: ADME, organism-based; conditions: in vivo, read-out: Drug uptake
[28] = biological target: Metabotropic glutamate receptor 6 (Homo sapiens) (UniProt O15303); assay: Positive allosteric modulation of mGlu6 receptor (unknown origin) assessed as potentiation of glutamate-induced response by cell-based assay; summary of the method: as §3
[29] = biological target: Metabotropic glutamate receptor 7 (Homo sapiens) (UniProt Q14831); assay: Positive allosteric modulation of mGlu7 receptor (unknown origin) assessed as potentiation of glutamate-induced response by cell-based assay; summary of the method: as §3
[30] = biological target: T1, Metabotropic glutamate receptor 1; assay: Positive allosteric modulation of human mGlu1 receptor in HEK293 cells assessed as potentiation of glutamate-induced calcium mobiliztion at 10 uM by Fluo-4AM dye based fluorescence analysis; assay type: functional, cell-based
Target sequence in this assay (Q13255 19-1194 limits assumed): as the sequence (Q13255 19-1194 limits assumed) above

[31] = biological target: Metabotropic glutamate receptor 1 (Rattus norvegicus) (UniProt P23385); assay: Positive allosteric modulation of rat mGlu1 receptor assessed as potentiation of glutamate-induced calcium mobiliztion by cell based assay relative to glutamate; assay type: functional; summary of the method: as §2
Plasma [32] = assay: Drug metabolism in human plasma assessed as 4-chloro-2-(2-chloro-4-(3-methylfuran-2-carboxamido)phenylcarbamoyl)benzoic acid level at 10 uM after 4 hrs by mass spectrometry; assay type: ADME, cell-free
[33] = biological target: Metabotropic glutamate receptor 2 (Homo sapiens) (UniProt Q14416); assay: Positive allosteric modulation of mGlu2 receptor (unknown origin) assessed as potentiation of glutamate-induced response by cell-based assay; summary of the method: as §3
[34] = biological target: Metabotropic glutamate receptor 8 (Homo sapiens) (UniProt O00222); assay: Positive allosteric modulation of mGlu8 receptor (unknown origin) assessed as potentiation of glutamate-induced response by cell-based assay; summary of the method: as §3

With `O=C(Nc1ccc(N2C(=O)c3cccc(Cl)c3C2=O)c(Cl)c1)c1ncccc1Cl` the Stability (Plasma [1]) was “Unstable”, the concentration at 0.25 h [2] was 284 ng/mL and the EC50 ([3]; hek293) was 390 nM. The concentration at 0.25 h [4] was 336 ng/mL, the IC50 (Cytochrome P450 2C9) was > 30000 nM and the Stability (Plasma [5]) was “Unstable”. The IC50 (Cytochrome P450 2D6) was > 30000 nM, the IC50 (Cytochrome P450 3A4) was > 30000 nM and the IC50 (Cytochrome P450 1A2) was > 30000 nM. The EC50 [6] was 356 nM.

For `Cc1ccoc1C(=O)Nc1ccc(N)c(Cl)c1`, the Drug metabolism (Plasma [7]) was “metabolite_detected” and the Drug metabolism (Plasma [8]) was “metabolite_detected”.

In the case of `CC1(C)C2C(=O)N(c3ccc(NC(=O)c4ccccn4)cc3Cl)C(=O)C21` (configuration not stated), the IC50 [9] is reported as 140 nM.

With `O=C(Nc1nc(C(F)(F)F)co1)C1c2ccccc2Oc2ccccc21` the Fu (Plasma [10]) was 0.014, the half-life [11] was 54 min and the concentration at 0.25 h [2] was 81 ng/mL. For the same molecule, the Activity (Mus musculus) was “Non-toxic”, the clearance [12] was 35 mL/min/kg and the concentration at 0.25 h [4] was 276 ng/mL. The Fu (Plasma [13]) was 0.003, the Kp at 0.25 h [14] was 0.29 and the MRT [15] was 50 min. The IC50 (Cytochrome P450 2D6) was > 30000 nM, the IC50 (Cytochrome P450 3A4) was > 30000 nM and the Vdss (Rattus norvegicus) was 1.34 L/kg.

With `Cc1ccoc1C(=O)Nc1ccc(N2C(=O)c3ccc(Cl)cc3C2=O)c(Cl)c1` the fold change (FC) [16] was 2, the Stability (Plasma [1]) was “Unstable” and the half-life [11] was 91.1 min. For the same molecule, the concentration at 0.25 h [2] was 108 ng/mL, the Activity [17] was < 20% and the EC50 [3] was 80.9 nM. For the same molecule, the Drug metabolism (Plasma [18]) was “metabolite_detected”, the fold change (FC) [19] was 2 and the Activity (Mus musculus) was “Non-toxic”. The %max [20] was 94%, the clearance [12] was 33 mL/min/kg and the concentration at 0.25 h [4] was 173 ng/mL. It also gave an EC50 ([21]; read-out: EC50) of 2250 nM, an EC50 ([21]; read-out: pEC50 (converted)) of 2290 nM and a %max [22] of 89%. For the same molecule, the Drug metabolism (Plasma [23]) was “metabolite_detected”, the Drug metabolism (Plasma [24]) was “metabolite_detected” and the Drug metabolism (Plasma [25]) was “metabolite_detected”. The Kp at 0.25 h [14] was 0.63, the CLint scaled at 1 µM [26] was 2.9 mL/min/kg and the Drug metabolism (Plasma [27]) was “metabolite_detected”. The concentration (Brain) was 1400 nM, the IC50 (Cytochrome P450 2C9) was > 30000 nM and the MRT [15] was 53.5 min. For the same molecule, the Stability (Plasma [5]) was “Unstable”, the IC50 (Cytochrome P450 2D6) was > 30000 nM and the fold change (FC) [28] was 2. The fold change (FC) [29] was 2, the IC50 (Cytochrome P450 3A4) was > 30000 nM and the fold change (FC) [30] was 8.3. The IC50 (Cytochrome P450 1A2) was > 30000 nM, the Vdss (Rattus norvegicus) was 1.76 L/kg and the EC50 [6] was 113 nM. For the same molecule, the %max [31] was 107%, the Drug metabolism (Plasma [32]) was “metabolite_detected” and the fold change (FC) [33] was 2. It also gave a fold change (FC) [34] of 2.
